Bridge positions count the residues as written; N and C are the ends. Square brackets hold non-standard residues; d marks the D form. Ends that are not written are not given here. Peptide text beside a SMILES is read from it.
Key:
[1] = biological target: human PD-1/PD-L1 interaction (Homo sapiens, UniProt Q9NZQ7); assay: Protein-based PD-1/PD-L1 blocking assay; format: binding; settings: human PD-L1/PD-1 protein interaction
[2] = test system: CT26 tumor; assay: Anti-tumor activity and survival study in CT26 syngeneic Balb/c mouse model; format: in vivo
Summary of the method: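 CT26 cells (~1×10^6) implanted s.c. in the right flank of male and female Balb/c mice. At 200-250 mm3, mice were split into five groups of 4 female + 4 male. Test compound or anti-mouse PD-L1 antibody 0.5 mg/kg i.p. daily, day 10–18; saline i.p. control. Caliper volume = 1/2 × length × width2. RTV = day 18/day 10 volume; TGI on day 18; survival curves.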

[3] = test system: PD-1/PD-L1 complex; settings: cited from earlier work
[4] = test system: trypsin; settings: cited from earlier work

Sequence of human PD-1/PD-L1 interaction (Q9NZQ7 19-238 limits assumed): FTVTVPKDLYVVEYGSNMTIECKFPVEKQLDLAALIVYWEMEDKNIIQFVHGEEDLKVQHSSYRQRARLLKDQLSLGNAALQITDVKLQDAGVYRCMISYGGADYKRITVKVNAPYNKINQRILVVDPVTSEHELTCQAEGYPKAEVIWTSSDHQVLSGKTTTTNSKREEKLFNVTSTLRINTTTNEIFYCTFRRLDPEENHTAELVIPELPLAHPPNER

For CC(=O)N[C@H]1CSSC[C@@H](C(=O)N[C@@H](Cc2c[nH]c3ccccc23)C(=O)N[C@@H](CC(N)=O)C(=O)N[C@@H](CC(C)C)C(=O)N[C@@H](CC(N)=O)C(=O)N[C@H](C(N)=O)[C@@H](C)O)NC(=O)[C@H](Cc2ccc(O)cc2)NC(=O)[C@H](Cc2ccc(O)cc2)NC(=O)[C@H](CO)NC(=O)[C@H](CCCNC(=N)N)NC(=O)[C@H](Cc2c[nH]cn2)NC1=O [C12] (Ac-CHRSYYCWNLNT-NH2; disulfide 1-7; N-terminus and C-terminus assumed), the “increase in the blocking efficiency (normalized against the parent peptide CLP-2)” value ([1]; peptide at 5 μM) was roughly 2 fold, the “survival of the mice compared with the saline group” value ([2]; 0.5 mg/kg intraperitoneally daily) was “significant improvement in survival” and the “anti-tumor activity (tumor growth) compared with the saline group” value ([2]; 0.5 mg/kg intraperitoneally daily from day 10 to day 18, CT26 Balb/c mice) was “significant anti-tumor activity”.

In the case of C[C@@H](O)[C@H](NC(=O)N[C@@H](CC(N)=O)c1nc([C@@H](N)CO)no1)C(=O)O [CA-170], the “blocking of the formation of the PD-1/PD-L1 complex” value [3] is listed as “could not block the formation of the PD-1/PD-L1 complex”.

In the case of IDR-1018, the “time to degradation in trypsin” value [4] is listed as “less than 30 min”.

In the case of “d(CNLNWTYYSRHC) ([dC][dN][dL][dN][dW][dT][dY][dY][dS][dR][dH][dC]; cysteine pairing not given here; also: retro-inverso) [retro-inverso sequence of the C7 peptide]”, the “blocking efficiency / blocking activity (in words)” value ([1]; screening at 5 μM normalized against CLP-2) is reported as “loss of the blocking efficiency”.
